In ChEMBL document CHEMBL1811915, “Discovery of new chromone containing sulfonamides as potent inhibitors of bovine cytosolic carbonic anhydrase” (Bioorg Med Chem, 2011):

How the values were obtained:
Bos taurus = species: Bos taurus; assay: Inhibition of bovine carbonic anhydrase assessed as formation of p-nitrophenol from p-nitrophenyl acetate substrate at 0.5 mM after 30 mins by spectrophotometric method
Method in brief: (§1)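 Bovine cytosolic CA (CA-I plus CA-II mix, 98.9% pure), 0.35 U/well, in 50 mM Tris–sulfate pH 7.6 with 0.1 mM ZnCl₂. Compound in DMSO is pre-incubated with enzyme for 10 min at 25 °C and pre-read at 348 nm. p-Nitrophenyl acetate is added to 0.6 mM final, then read at 348 nm after 30 min at 25 °C. Percent inhibition is relative to DMSO control; mean of three independent experiments ± sem.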

[1] = Inhibition of bovine carbonic anhydrase assessed as formation of p-nitrophenol from p-nitrophenyl acetate substrate after 30 mins by spectrophotometric method; parameters: species or system Bos taurus; method in brief: as §1

Compound | inhibition (Bos taurus) [%] | IC50 [1] [µmol] | Ki [1] [µM]
CCOC1Oc2ccc(CC)cc2C(=O)/C1=C\Nc1ccc(S(N)(=O)=O)cc1 (centres undefined) | 69.7 | 16.63 | –
CCOC1Oc2ccccc2C(=O)/C1=C\Nc1ccc(S(N)(=O)=O)cc1 (centres undefined) | 64 | 19.21 | –
CCOC1Oc2ccc(CC)cc2C(=O)/C1=C\Nc1cccc(S(N)(=O)=O)c1 (centres undefined) | 65.3 | 11.71 | –
CCOC1Oc2ccc(Br)cc2C(=O)/C1=C\Nc1cccc(S(N)(=O)=O)c1 (centres undefined) | 68.8 | 18.27 | –
CCOC1Oc2ccc(Br)cc2C(=O)/C1=C\Nc1ccc(S(N)(=O)=O)cc1 (centres undefined) | 65.2 | 16.12 | –
CS(N)(=O)=O [METHANESULFONAMIDE] | – | – | 100
NS(=O)(=O)C(F)(F)F [TRIFLUOROMETHANESULFONAMIDE] | – | – | 0.002
CC(=O)Nc1nnc(S(N)(=O)=O)s1 [ACETAZOLAMIDE] | 91.3 | 1.13 | –
CCOC1Oc2ccccc2C(=O)/C1=C\Nc1cccc(S(N)(=O)=O)c1 (centres undefined) | 67.6 | 17.72 | –
CCOC1Oc2ccc(F)cc2C(=O)/C1=C\Nc1ccc(S(N)(=O)=O)cc1 (centres undefined) | 71.2 | 4.31 | –
CCOC1Oc2c(Br)cc(Br)cc2C(=O)/C1=C\Nc1cccc(S(N)(=O)=O)c1 (centres undefined) | 61.2 | 29.12 | –
CCOC1Oc2c(Br)cc(Br)cc2C(=O)/C1=C\Nc1ccc(S(N)(=O)=O)cc1 (centres undefined) | 67.3 | 21.12 | –
CCOC1Oc2ccc(F)cc2C(=O)/C1=C\Nc1cccc(S(N)(=O)=O)c1 (centres undefined) | 66.8 | 11.37 | –
